# This is a sample that favours compounds with a hit; in the whole collection about 3.1% have one here.
# KCNQ1 inh: inhibitors of human KCNQ1 channel, primary screen, cell-based, thallium flux, high-throughput. Potassium voltage-gated channel subfamily KQT member 1 (Homo sapiens), P51787. CHO-K1 KCNQ1, FluxOR thallium flux fluorescence; hits give high values. B-score at 10 µM. 310,000 compounds, 1.3% hits. AID 2642, 2010;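 active = compounds whose thallium flux B-score, printed positive for inhibition, exceeds three library SD while starting fluorescence stays within three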;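 note: channel opened by potassium depolarization with thallium stimulus after 20 min compound exposure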
# KCNK9 block: KCNK9 potassium channel inhibitors, primary screen, HEK293 cells, thallium flux; Potassium channel subfamily K member 9 (Homo sapiens), Q9NPC2; FluxOR thallium flux fluorescence; hits give low values; B-score at 10 µM; 310,000 compounds, 1.2% hits; AID 488922, 2010;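 active = ratio B-score over 3 SD below the library mean, with starting fluorescence within 5 SD of its mean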;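 note: negative B-score means less thallium flux so channel inhibition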
# hERG protect: hERG rescue from dofetilide block, primary screen, cell-based, CHO-hERG, FluxOR thallium flux, dofetilide IC70. AID 1511, 2009. 310,000 compounds, 0.51% hits. activation (rescue from dofetilide block), less the hit threshold, % at 10 µM. dofetilide IC70 present;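 active = activation above the mean of controls blocked by dofetilide plus 5 SD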;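 note: thallium influx through hERG after potassium depolarization seen as dye fluorescence rise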
# Target sequence (Q12809 whole entry, looked up): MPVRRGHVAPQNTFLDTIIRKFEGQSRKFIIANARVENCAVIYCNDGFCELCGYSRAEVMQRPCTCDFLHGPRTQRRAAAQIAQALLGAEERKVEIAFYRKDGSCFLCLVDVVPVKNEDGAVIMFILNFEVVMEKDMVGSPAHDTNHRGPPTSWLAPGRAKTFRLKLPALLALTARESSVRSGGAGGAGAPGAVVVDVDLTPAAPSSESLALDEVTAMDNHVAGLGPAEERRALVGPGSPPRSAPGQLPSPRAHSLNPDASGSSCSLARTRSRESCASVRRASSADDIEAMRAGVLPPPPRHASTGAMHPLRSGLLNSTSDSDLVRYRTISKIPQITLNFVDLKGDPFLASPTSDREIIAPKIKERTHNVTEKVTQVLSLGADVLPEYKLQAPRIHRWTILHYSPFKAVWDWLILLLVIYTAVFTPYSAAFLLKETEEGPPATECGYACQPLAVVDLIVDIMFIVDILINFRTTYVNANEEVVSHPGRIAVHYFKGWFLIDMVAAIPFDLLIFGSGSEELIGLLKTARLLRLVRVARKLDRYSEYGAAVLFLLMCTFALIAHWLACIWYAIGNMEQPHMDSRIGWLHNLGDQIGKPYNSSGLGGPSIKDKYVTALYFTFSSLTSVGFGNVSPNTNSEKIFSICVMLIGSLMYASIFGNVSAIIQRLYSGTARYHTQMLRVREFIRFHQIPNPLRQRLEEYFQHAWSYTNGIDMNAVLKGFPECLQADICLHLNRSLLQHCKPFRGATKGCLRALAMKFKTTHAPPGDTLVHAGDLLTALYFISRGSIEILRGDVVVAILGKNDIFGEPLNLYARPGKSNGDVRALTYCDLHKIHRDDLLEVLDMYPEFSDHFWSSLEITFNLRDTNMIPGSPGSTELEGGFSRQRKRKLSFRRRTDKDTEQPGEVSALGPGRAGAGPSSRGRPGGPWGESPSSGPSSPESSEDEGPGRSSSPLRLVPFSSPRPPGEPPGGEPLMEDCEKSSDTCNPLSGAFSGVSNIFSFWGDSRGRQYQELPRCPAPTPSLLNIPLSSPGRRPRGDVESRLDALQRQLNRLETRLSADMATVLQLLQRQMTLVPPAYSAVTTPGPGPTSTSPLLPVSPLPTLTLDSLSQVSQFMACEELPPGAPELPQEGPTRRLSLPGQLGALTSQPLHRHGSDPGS
# KCNQ1 pot: potentiators or activators of KCNQ1 channel, primary screen, cell-based, thallium flux, high-throughput; Potassium voltage-gated channel subfamily KQT member 1 (Homo sapiens), P51787; CHO-K1 KCNQ1, thallium flux FluxOR fluorescence; hits give high values; B-score at 10 µM; 310,000 compounds, 0.35% hits; AID 2648, 2010;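 active = fluorescence ratio B-score, a plate-corrected score, at least three library SD, with initial intensity B-score within 5 SD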
#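 Doses: Single concentration per compound, DMSO matched to controls | Test system: KCNQ1-transfected CHO-K1 cells | Timing: 90 min dye loading and 20 min compound exposure, both at room temperature | Measured by: Kinetic FluxOR thallium fluorescence, 10-s 1-Hz baseline, 110-s post-stimulus read | Medium: Assay buffer with matched DMSO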
# KCNK3 inh: human KCNK3 channel inhibitors, primary screen, CHO cells, FluxOR thallium flux, B-score; AID 602410, 2012; FluxOR fluorescence; hits give low values; B-score at 10 µM; 340,000 compounds, 0.84% hits;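 active = B-score under library mean minus 4 SD, starting fluorescence ratio at most library mean plus 5 SD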;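 note: more negative B-score means stronger inhibition of thallium flux through KCNK3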
# KCNK9 block conf: KCNK9 potassium channel inhibitors, confirmation, HEK293 cells, thallium flux, duplicate; AID 492992, 2010; shares compounds with KCNK9 block; inhibition, % at 10 µM; FluxOR thallium flux fluorescence; 4,900 compounds, 43% hits;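 active = thallium signal inhibited by more than 5 SD of the compound-free buffer control wells, on both duplicate plates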;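 note: 0% = assay buffer control wells without compound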
# Kir2-1 spec: mouse Kir2.1 channel inhibition, confirmation, selectivity assay for KCNK9 modulator project, cell-based, HEK293, thallium flux; shares compounds with KCNK9 block; Kir2.1 cells, FluxOR thallium flux fluorescence; inhibition, % at 10 µM; 4,900 compounds, 4% hits;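 active = thallium signal drop more than 5 SD beyond the mean of the no-compound control wells, seen in both duplicate plates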;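 note: signal is fluorescence rise after thallium addition divided by baseline fluorescence; plate controls were assay buffer only for no effect and full block by chlorpromazine control for full effect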
# HEK293 Tl ctr: thallium flux in non-induced HEK293 cells, confirmation, counter-screen for KCNK9 inhibitor project, cell-based, second counter screen, non-induced KCNK9-HEK293 | FluxOR thallium flux | shares compounds with KCNK9 block | 4,900 compounds, 40% hits | inhibition, % at 10 µM;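 active = thallium signal drop beyond 5 SD of the untreated control mean, on both duplicate plates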;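 note: plate controls were buffer only IC0 wells for no effect and SID17386958 at its maximal inhibitory level for full effect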
# * hit, by the source's call; i = inactive; nt = no result shown.
SMILES,KCNQ1 inh,KCNK9 block,hERG protect,KCNQ1 pot,KCNK3 inh,KCNK9 block conf,Kir2-1 spec,HEK293 Tl ctr
CCOC(=O)C(C)Sc1ncc(-c2ccccc2)cn1 (centres undefined),i,i,-12.0,i,i,nt,nt,nt
COc1cccc(CN2CCN(C(=S)NCc3ccc(Cl)cc3)CC2)c1,i,i,-5.7,i,i,nt,nt,nt
COc1cccc(Cn2cnc3c(NS(=O)(=O)c4cccc(Cl)c4Cl)c(C)c(C)cc32)c1,i,-12.6*,-13.8,i,i,72.0%*,i,i
Cc1cc(C)nc(CCNC(=O)c2cc(COc3ccc(F)cc3F)on2)n1,i,i,-11.0,i,i,nt,nt,nt
Cc1ccccc1OCC(=O)NCCCNC(=O)c1ccco1,i,i,-9.4,i,i,nt,nt,nt
CCOc1cc(/C=N/NC(=O)c2cc(-c3cccc(OC)c3)nc3ccccc23)ccc1O,i,i,-11.7,i,i,nt,nt,nt
COc1cccc(Cn2cnc3c(NS(=O)(=O)c4cc(Cl)ccc4Cl)c(C)c(C)cc32)c1,i,-15.5*,-1.0,i,-9.48*,64.0%*,i,i
O=C(c1cc(COc2c(F)cccc2F)on1)N1CCC(c2ccccc2F)C1 (centres undefined),i,i,-13.9,i,i,i,i,i
CSCC[C@H](NC(=O)[C@@H]1Cc2ccccc2CN1)C(=O)Nc1ccc2c(c1)OCCO2,i,i,-8.1,i,i,nt,nt,nt
COc1ccc(CNC(=O)c2cccc(-c3ccc(C)c4ccccc34)n2)cc1,i,i,-10.9,i,i,i,i,i
O=C(OCc1ccccc1Cl)c1ccccc1C(=O)c1ccccc1,i,-8.73*,-5.1,i,i,i,41.0%*,37.5%*
CC1C(=O)N2CCCc3cc(NC(=O)c4ccccc4Br)cc1c32 (centres undefined),i,i,-7.7,i,i,nt,nt,nt
CCOC(=O)N1CCC(N2Cc3cccc(C(=O)NCc4ccc(C)cc4)c3C2=O)CC1,i,i,-6.6,i,i,nt,nt,nt
Cc1[nH]n(-c2ccccc2)c(=O)c1N=Nc1ccccc1O,i,i,-3.4,i,i,nt,nt,nt
CC1CCC(NC(=O)CNC(=O)Cc2cccc3ccccc23)CC1 (centres undefined),i,i,-9.3,i,i,nt,nt,nt
c1csc(C(c2nnnn2C2CCCCC2)N2CCCC3(CCCCC3)C2)c1 (centres undefined),i,i,-12.8,i,i,nt,nt,nt
O=C(Cc1ccccn1)c1ccc(Cl)cc1,i,i,-7.7,i,i,nt,nt,nt
Cc1ccc(/C=C/C(=O)N2CCC(Cc3ccccc3)CC2)cc1,i,i,-14.0,i,i,i,i,25.5%*
CCN(C(=O)COC(=O)CSc1ccc(F)cc1)c1c(N)n(Cc2ccccc2)c(=O)[nH]c1=O,nt,nt,nt,nt,i,nt,nt,nt
COC1=C/C(=C/c2c(N)n3nc(-c4ccc(C)cc4)sc3nc2=O)C=CC1=O,nt,nt,nt,nt,i,nt,nt,nt
O=[N+]([O-])c1ccc(N/N=C/c2ccc(OCc3cccc4ccccc34)cc2)nc1,i,-9.3*,-7.0,i,i,41.5%*,i,i
CCCn1c(N)c(C(=O)CSc2nc3ncc(Cl)cc3[nH]2)c(=O)[nH]c1=O,nt,nt,nt,nt,i,nt,nt,nt
CCOC(=O)C1CCN(Cc2cc(=O)oc3c(C)c(C)ccc23)CC1,i,i,-7.5,i,i,i,i,i
COC(=O)c1cc(S(=O)(=O)NCc2ccc(Br)cc2)c[nH]1,i,i,-9.7,i,i,nt,nt,nt
O=C(/C(=C/c1ccc(Cl)cc1)c1nc2ccccc2[nH]1)c1cccs1,6*,-11.5*,-17.4,i,i,48.0%*,i,41.0%*
SMILES,KCNQ1 inh,KCNK9 block,hERG protect,KCNQ1 pot,KCNK3 inh,KCNK9 block conf,Kir2-1 spec,HEK293 Tl ctr
COc1ccccc1N(CC(=O)N/N=C/c1ccc(OCC(=O)NCc2ccco2)cc1)S(=O)(=O)c1ccc(C)cc1,i,i,-11.5,i,i,nt,nt,nt
COc1cc(/C=C/C(=O)c2ccc(NS(=O)(=O)c3ccc(C)cc3)cc2)ccc1OC(F)F,i,i,-3.2,i,i,i,i,i
O=C(NCCS(=O)(=O)N1CCCCCC1)c1ccc(F)cc1,i,i,-13.7,i,i,nt,nt,nt
CCCn1c(C2CCCN2c2nc(C)cs2)nc2cc(Cl)c(Cl)cc21 (centres undefined),i,-9.46*,-8.2,i,i,i,i,34.0%*
O=C(CNC(c1ccccc1)c1ccccc1)Nc1cc([N+](=O)[O-])ccc1Cl,i,-9.22*,-9.6,i,i,69.0%*,i,41.0%*
CC(C)n1nc(C(=O)Nc2nc3ccc(S(C)(=O)=O)cc3s2)c2ccccc2c1=O,i,i,-10.0,i,i,nt,nt,nt
COc1ccc(-c2noc(CSc3ccccc3)n2)cc1OC,i,i,-15.4,i,i,nt,nt,nt
C=CCN1C(=O)/C(=C2/Sc3ccccc3N2CC)SC1=S,i,i,1.4,i,i,nt,nt,nt
COc1ccc(NCc2ccc(OC)c(Cn3ccnc3)c2)c(OC)c1,i,i,-2.1,i,i,nt,nt,nt
Cc1ccc(NC(=S)NNC(=O)C2CC2c2ccc(C)cc2)cc1 (centres undefined),i,i,-6.0,i,i,nt,nt,nt
Cc1ccc(Cl)cc1N1CCN(Cc2cc3c(cc2O)CCC3)CC1,i,i,-15.5,i,i,i,i,i
CCN(CC)S(=O)(=O)c1ccc2c(c1)nc(SC(C)C(=O)NCC1CCCO1)n2CC (centres undefined),i,i,-10.8,i,i,i,i,i
N#CC1=C2SCN(c3ccccc3)CN2C(=O)CC1c1ccccc1Cl (centres undefined),i,i,-7.0,i,i,i,i,i
O=C(c1ccc2c(c1)OCO2)N1CCN(S(=O)(=O)c2ccc(Cl)cc2)CC1,i,i,-5.7,i,i,nt,nt,nt
COc1ccc(OC)c(S(=O)(=O)Nc2cc(C)on2)c1,i,i,-7.4,i,i,nt,nt,nt
O=C(CCc1nnc2ccc(NCc3ccco3)nn12)N1CCN(c2ccc(F)cc2)CC1,i,i,-7.3,i,i,nt,nt,nt
